Results from ChEMBL document CHEMBL3352402, “Pharmacological evaluation and docking studies of α,β-unsaturated carbonyl based synthetic compounds as inhibitors of secretory phospholipase A₂, cyclooxygenases, lipoxygenase and proinflammatory cytokines” (Bioorg Med Chem, 2014).
The source made the active and inactive calls. The rule behind the calls is not given here.

How the values were obtained:
[1] = target: T1, Prostaglandin G/H synthase 1 (Ovis aries, UniProt P05979); assay: Inhibition of ovine COX1 using arachidonic acid substrate assessed as PGE2 production ELISA method after 2 mins
T1 sequence (P05979 whole entry): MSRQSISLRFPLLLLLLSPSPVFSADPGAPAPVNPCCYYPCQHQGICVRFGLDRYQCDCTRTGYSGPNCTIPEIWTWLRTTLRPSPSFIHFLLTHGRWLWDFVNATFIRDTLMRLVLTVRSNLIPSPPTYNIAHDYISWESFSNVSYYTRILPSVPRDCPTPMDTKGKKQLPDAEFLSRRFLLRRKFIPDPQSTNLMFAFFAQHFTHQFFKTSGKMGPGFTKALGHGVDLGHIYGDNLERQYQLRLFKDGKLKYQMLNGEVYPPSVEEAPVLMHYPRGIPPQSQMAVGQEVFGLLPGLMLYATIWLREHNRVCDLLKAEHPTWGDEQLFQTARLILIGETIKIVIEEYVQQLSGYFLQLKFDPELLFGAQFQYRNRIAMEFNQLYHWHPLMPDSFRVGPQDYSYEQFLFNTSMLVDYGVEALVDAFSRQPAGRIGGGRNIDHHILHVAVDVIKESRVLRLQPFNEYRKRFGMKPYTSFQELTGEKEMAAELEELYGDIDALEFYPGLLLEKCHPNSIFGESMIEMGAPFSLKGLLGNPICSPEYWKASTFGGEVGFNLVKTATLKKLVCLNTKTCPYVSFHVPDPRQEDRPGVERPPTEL

[2] = Inhibition of sPLA2-V (unknown origin) using substrate 1,2-bis(heptanoylthio)-glycerophosphocholine by Ellman's method based photometric assay; set-up: species or system Homo sapiens
RAW264.7 [3] = assay: Immunostimulatory activity in mouse RAW264.7 cells assessed as stimulation of IL6 release at 10 uM per-treated with compound for 2 hrs before LPS challenge for 22 hrs by ELISA method; assay type: functional, cell-based
Method in brief: (§1)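 RAW 264.7 macrophages grown in DMEM with 10% heat-inactivated FBS and 1% Pen Strep, 37°C, 5% CO2. Pretreated 2 h with compound (10 µM) or vehicle, then LPS (0.5 µg/ml, in PBS) 22 h. Medium was centrifuged and cytokine measured by mouse ELISA. Levels were normalized to total protein of the cell pellet and expressed as percent of LPS control. Triplicates, mean ± SEM.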

[4] = target: T2, Prostaglandin G/H synthase 2 (Homo sapiens, UniProt P35354); assay: Inhibition of human recombinant COX2 using arachidonic acid substrate assessed as PGE2 production ELISA method after 2 mins
T2 sequence (P35354 whole entry): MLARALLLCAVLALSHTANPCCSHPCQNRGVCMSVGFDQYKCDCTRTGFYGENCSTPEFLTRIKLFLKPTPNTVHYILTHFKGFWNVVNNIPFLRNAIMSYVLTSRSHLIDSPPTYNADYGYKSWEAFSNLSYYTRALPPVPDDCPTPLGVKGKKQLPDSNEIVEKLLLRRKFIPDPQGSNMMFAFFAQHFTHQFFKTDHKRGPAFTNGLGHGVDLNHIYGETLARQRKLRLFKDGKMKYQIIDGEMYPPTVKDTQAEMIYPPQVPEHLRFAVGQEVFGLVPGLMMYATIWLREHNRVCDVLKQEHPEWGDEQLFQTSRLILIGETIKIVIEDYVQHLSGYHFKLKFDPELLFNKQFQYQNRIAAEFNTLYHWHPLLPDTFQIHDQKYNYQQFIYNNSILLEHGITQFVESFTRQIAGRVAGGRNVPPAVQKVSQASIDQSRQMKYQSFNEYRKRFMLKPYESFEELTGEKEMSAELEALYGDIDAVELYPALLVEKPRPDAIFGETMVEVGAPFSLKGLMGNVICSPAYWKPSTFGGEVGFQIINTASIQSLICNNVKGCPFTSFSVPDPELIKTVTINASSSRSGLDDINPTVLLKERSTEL

Lipoxygenase = Lipoxygenase (Glycine max, UniProt Q39829); assay: (§2) Inhibition of soybean lipoxygenase after 5 mins by colorimetric assay
Method in brief: (§3)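 Purified soybean lipoxygenase resuspended in 0.1 M Tris-HCl, pH 7. Enzyme plus test sample was started with substrate (dissolved in KOH, diluted to 1 mM) at room temperature for 5 min. Chromogen was added for 5 min to stop the reaction, then absorbance read at 490 nm. Activity is relative to enzyme plus substrate alone.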

RAW264.7 [5] = assay: Immunostimulatory activity in mouse RAW264.7 cells assessed as stimulation of TNFalpha expression at 10 uM per-treated with compound for 2 hrs before LPS challenge for 22 hrs by ELISA method; assay type: functional, cell-based; method in brief: as §1
RAW264.7 [6] = assay: Inhibition of IL6 release in mouse RAW264.7 cells at 10 uM per-treated with compound for 2 hrs before LPS challenge for 22 hrs by ELISA method; assay type: functional; method in brief: as §1
RAW264.7 [7] = assay: Inhibition of TNFalpha expression in mouse RAW264.7 cells at 10 uM per-treated with compound for 2 hrs before LPS challenge for 22 hrs by ELISA method; assay type: functional
[8] = target: Lipoxygenase (Glycine max) (UniProt Q39829); assay: Inhibition of soybean lipoxygenase at 40 ug/mL after 5 mins by colorimetric assay
[9] = target: Lipoxygenase (Glycine max) (UniProt Q39829); assay: as §2; method in brief: as §3

IC50 [1] [µM] | IC50 [2] [µM] | IC50 [4] [µM] | IC50 (Lipoxygenase) [µM] | inhibition [8] [%] | inhibition [9] | Compound | Activity (RAW264.7 [3]) | Activity (RAW264.7 [5]) | inhibition at 10 µM (RAW264.7 [6]) [%] | inhibition at 10 µM (RAW264.7 [7]) [%]
21.5 | 37.6 | 28 |  |  |  | CN(C)c1ccc(/C=C2\CCc3ccccc3C2=O)c([N+](=O)[O-])c1 | Active |  |  | 
29.3 | 22.2 | 37.7 | 157 |  |  | CN(C)c1ccc(/C=C/C(=O)C2CCc3ccccc3C2=O)c([N+](=O)[O-])c1 (stereo unspecified) |  |  |  | 
 | 67.3 | 54.6 |  |  |  | O=C1/C(=C/c2ccc(N3CCCC3)cc2)Cc2ccccc21 | Active | Active |  | 
 | 0.61 |  |  |  |  | C[C@@H]1C[C@H]2[C@@H]3CCC4=CC(=O)C=C[C@]4(C)[C@@]3(F)[C@@H](O)C[C@]2(C)[C@@]1(O)C(=O)CO [DEXAMETHASONE] |  |  |  | 
33.5 | 28.3 | 54.3 |  |  |  | O=C1/C(=C/c2ccc(N3CCCC3)cc2)CCC/C1=C\c1ccc(N2CCCC2)cc1 |  |  |  | 
0.72 | 7.79 | 18.6 | 44.7 |  |  | CN(C)c1ccc(/C=C2\COC/C(=C\c3ccc(N(C)C)cc3[N+](=O)[O-])C2=O)c([N+](=O)[O-])c1 |  |  | 76 | 73
 | 4.21 | 38.2 | 65.6 | 67.6 |  | CCOC(OCC)c1ccc(/C=C2\CN(C)C/C(=C\c3ccc(C(OCC)OCC)cc3)C2=O)cc1 |  |  | 76 | 73
2.22 | 37.3 | 19.3 |  |  |  | CCOC(OCC)c1ccc(/C=C2\Cc3ccccc3C2=O)cc1 |  |  |  | 
 | 7.14 | 27.7 | 88.4 |  |  | CCOC(OCC)c1ccc(/C=C2\CNC/C(=C\c3ccc(C(OCC)OCC)cc3)C2=O)cc1 |  |  | 91 | 91
51.3 | 19.2 | 57.2 |  |  |  | O=C1/C(=C/c2ccc(N3CCCC3)cc2)CN(Cc2ccccc2)C/C1=C\c1ccc(N2CCCC2)cc1 |  |  |  | 
1.22 | 2.19 | 9.12 | 38.3 |  |  | CN1C/C(=C\c2ccc(N(C)C)cc2[N+](=O)[O-])C(=O)/C(=C/c2ccc(N(C)C)cc2[N+](=O)[O-])C1 |  |  | 91 | 91
 | 12.6 | 17.4 | 83.1 |  |  | CCOC(OCC)c1ccc(/C=C2\CCC/C(=C\c3ccc(C(OCC)OCC)cc3)C2=O)cc1 |  |  |  | 
3.96 | 18.2 | 15 | 103 |  |  | CN(C)c1ccc(/C=C/C(=O)/C=C/c2ccc(N(C)C)cc2[N+](=O)[O-])c([N+](=O)[O-])c1 |  |  | 76 | 
69.2 | 11.2 | > 100 |  |  |  | CN1C/C(=C\c2ccc(N3CCCC3)cc2)C(=O)/C(=C/c2ccc(N3CCCC3)cc2)C1 |  |  |  | 
 | 58.2 | > 100 |  |  |  | CCOC(OCC)c1ccc(/C=C2\CCc3ccccc3C2=O)cc1 |  | Active |  | 
0.42 | 11.2 | > 100 | 29.3 |  |  | CN(C)c1ccc(/C=C2/CCC/C(=C\c3ccc(N(C)C)cc3[N+](=O)[O-])C2=O)c([N+](=O)[O-])c1 |  |  |  | 
 | 8.76 | 11.2 | 91 |  |  | CCOC(OCC)c1ccc(/C=C2\COC/C(=C\c3ccc(C(OCC)OCC)cc3)C2=O)cc1 |  |  |  | 73

IC50 [1] [µM] | IC50 [2] [µM] | IC50 [4] [µM] | IC50 (Lipoxygenase) [µM] | inhibition [8] [%] | inhibition [9] | Compound | Activity (RAW264.7 [3]) | Activity (RAW264.7 [5]) | inhibition at 10 µM (RAW264.7 [6]) [%] | inhibition at 10 µM (RAW264.7 [7]) [%]
9.91 | 28 | 14.8 |  |  |  | CN(C)c1ccc(/C=C2\Cc3ccccc3C2=O)c([N+](=O)[O-])c1 |  |  |  | 
37.8 | 55.7 | 46.2 |  |  |  | O=C1/C(=C/c2ccc(N3CCCC3)cc2)CC/C1=C\c1ccc(N2CCCC2)cc1 |  | Active |  | 
 |  |  | 9.23 |  |  | CC(Cc1ccc(O)c(O)c1)C(C)Cc1ccc(O)c(O)c1 (stereo unspecified) [NORDIHYDROGUAIARETIC ACID] |  |  |  | 
33.5 | 54.2 | > 100 |  |  |  | O=C1/C(=C/c2ccc(N3CCCC3)cc2)CCc2ccccc21 |  |  |  | 
29.7 | 10.1 |  | 59.5 | 68.3 | Dose-dependent effect | COc1cc(/C=C/C(=O)CC(=O)/C=C/c2ccc(O)c(OC)c2)ccc1O [CURCUMIN] |  |  |  | 
 | 38.4 | > 100 |  |  |  | CN(C)c1ccc(/C=C2\CC/C(=C\c3ccc(N(C)C)cc3[N+](=O)[O-])C2=O)c([N+](=O)[O-])c1 |  |  |  | 
 | 12.1 | > 100 |  |  |  | O=C1/C(=C/c2ccc(N3CCCC3)cc2)CNC/C1=C\c1ccc(N2CCCC2)cc1 |  |  |  | 
3.22 | 19.2 | 31.5 | 210 |  |  | CCOC(OCC)c1ccc(/C=C/C(=O)/C=C/c2ccc(C(OCC)OCC)cc2)cc1 |  |  | 76 | 
3.17 | 17.8 | > 100 |  |  |  | CCOC(OCC)c1ccc(/C=C2\CN(Cc3ccccc3)C/C(=C\c3ccc(C(OCC)OCC)cc3)C2=O)cc1 |  |  |  | 
14.6 | 15.2 | 19.2 | 211 |  |  | CN(C)c1ccc(/C=C2\CN(Cc3ccccc3)C/C(=C\c3ccc(N(C)C)cc3[N+](=O)[O-])C2=O)c([N+](=O)[O-])c1 |  |  |  | 
 | 44.1 | 61.2 |  |  |  | O=C(/C=C/c1ccc(N2CCCC2)cc1)C1CCc2ccccc2C1=O (stereo unspecified) | Active |  |  | 
39.4 | 15.2 | > 100 |  |  |  | O=C1/C(=C/c2ccc(N3CCCC3)cc2)COC/C1=C\c1ccc(N2CCCC2)cc1 |  |  |  | 
49.3 | 29.3 | 69.8 |  |  |  | O=C(/C=C/c1ccc(N2CCCC2)cc1)/C=C/c1ccc(N2CCCC2)cc1 |  |  |  | 
1.12 | 27.7 | 13.3 | 52.2 | 69.5 | 69.5% | CCOC(OCC)c1ccc(/C=C/C(=O)C2CCc3ccccc3C2=O)cc1 (stereo unspecified) |  |  |  | 
 |  | 14.8 |  |  |  | CCOC(OCC)c1ccc(/C=C2\CC/C(=C\c3ccc(C(OCC)OCC)cc3)C2=O)cc1 |  |  |  | 
0.67 | 4.19 | 7.88 | 39.5 |  |  | CN(C)c1ccc(/C=C2\CNC/C(=C\c3ccc(N(C)C)cc3[N+](=O)[O-])C2=O)c([N+](=O)[O-])c1 |  |  | 76 | 73
